The source of these data is ChEMBL document CHEMBL3044673, “Design, synthesis and insecticidal activity of novel phenylpyrazoles containing a 2,2,2-trichloro-1-alkoxyethyl moiety” (2010).

What all share (format): functional
For assay [1], the system named is Plutella xylostella. The experiment in a line: Insecticidal activity against Plutella xylostella (diamondback moth) grown on compound pre-treated fresh cabbage leaves assessed as insect mortality at 2.5 mg/kg measured 3 days post compound treatment by leaf-dip method. Summed up:
(§1)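 Leaf-dip stomach-toxicity assay on laboratory-reared diamondback moth. Test solutions came from a 200 mg L^-1 stock in dimethylformamide, diluted with water containing TW-20. Control leaves were treated with water and dimethylformamide. Tests were held at 25±1 °C, percentage mortality was scored 3 days after treatment, and each treatment was run three times.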

The subject of assay [2] is Aphis craccivora. Kind of assay: Insecticidal activity against Aphis craccivora (cowpea aphid) infested tender soybean shoots exposed to 2.5 mg/kg test compound solution assessed as insect mortality measured 24 hr post compound treatment. To be noted: Aphis craccivora, 24 h. The method in brief:
(§2)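 Soybean tender shoots carrying 60 aphids were dipped in test solutions. Solutions were made from a 200 mg L^-1 stock in dimethylformamide, diluted with water containing TW-20. Insects were laboratory-reared, tests were held at 25±1 °C, and mortality was scored.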

The subject of assay [3] is Plutella xylostella. The experiment in a line: Insecticidal activity against Plutella xylostella (diamondback moth) grown on compound pre-treated fresh cabbage leaves assessed as insect mortality at 5 mg/kg measured 3 days post compound treatment by leaf-dip method. Conditions: Plutella xylostella. Summed up: as §1
The test system of assay [4] is Aphis craccivora. The experiment in a line: Insecticidal activity against Aphis craccivora (cowpea aphid) infested tender soybean shoots exposed to 100 mg/kg test compound solution assessed as insect mortality measured 24 hr post compound treatment. Summed up:
as §2

For assay [5], the system named is Culex pipiens pallens. Kind of assay: Insecticidal activity against Culex pipiens pallens (mosquito) assessed as insect mortality at 5 ug/kg measured 1 day post compound treatment. Conditions: 24 h. The method in brief: (§3)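 Fourth-instar Culex pipiens pallens larvae, 20 per test, were laboratory-reared and placed in 100 mL of test solution made by adding 1 mL of compound dilution to 99 mL of water. Tests were held at 25±1 °C, percentage mortality was scored 1 day after treatment, and each test was run three times.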

For assay [6], the system named is Plutella xylostella. Kind of assay: Insecticidal activity against Plutella xylostella (diamondback moth) grown on compound pre-treated fresh cabbage leaves assessed as insect mortality at 100 mg/kg measured 3 days post compound treatment by leaf-dip method. Summed up:
as §1

Assay [7] deals with Culex pipiens pallens. Kind of assay: Insecticidal activity against Culex pipiens pallens (mosquito) assessed as insect mortality at 50 ug/kg measured 1 day post compound treatment. Conditions: 24 h. The method in brief: as §3
Assay [8] has as its system Aphis craccivora. Kind of assay: Insecticidal activity against Aphis craccivora (cowpea aphid) infested tender soybean shoots exposed to 10 mg/kg test compound solution assessed as insect mortality measured 24 hr post compound treatment. To be noted: Aphis craccivora, 24 h. Summed up: as §2
The test system of assay [9] is Aphis craccivora. The experiment in a line: Insecticidal activity against Aphis craccivora (cowpea aphid) infested tender soybean shoots exposed to 200 mg/kg test compound solution assessed as insect mortality measured 24 hr post compound treatment. Summed up:
as §2

In assay [10] the test system is Culex pipiens pallens. Kind of assay: Insecticidal activity against Culex pipiens pallens (mosquito) assessed as insect mortality at 10 ug/kg measured 1 day post compound treatment. Conditions: 24 h. The method in brief: as §3
The test system of assay [11] is Culex pipiens pallens. The experiment in a line: Insecticidal activity against Culex pipiens pallens (mosquito) assessed as insect mortality at 25 ug/kg measured 1 day post compound treatment. To be noted: 24 h. Summed up: as §3
Assay [12] concerns Plutella xylostella. Kind of assay: Insecticidal activity against Plutella xylostella (diamondback moth) grown on compound pre-treated fresh cabbage leaves assessed as insect mortality at 25 mg/kg measured 3 days post compound treatment by leaf-dip method. To be noted: Plutella xylostella. The method in brief:
as §1

Assay [13] concerns Aphis craccivora. The experiment in a line: Insecticidal activity against Aphis craccivora (cowpea aphid) infested tender soybean shoots exposed to 5 mg/kg test compound solution assessed as insect mortality measured 24 hr post compound treatment. To be noted: Aphis craccivora, 24 h. The method in brief:
as §2

Assay [14] deals with Plutella xylostella. Kind of assay: Insecticidal activity against Plutella xylostella (diamondback moth) grown on compound pre-treated fresh cabbage leaves assessed as insect mortality at 10 mg/kg measured 3 days post compound treatment by leaf-dip method. To be noted: Plutella xylostella. The method in brief:
as §1

Assay [15] has as its system Plutella xylostella. The experiment in a line: Insecticidal activity against Plutella xylostella (diamondback moth) grown on compound pre-treated fresh cabbage leaves assessed as insect mortality at 200 mg/kg measured 3 days post compound treatment by leaf-dip method. The method in brief:
as §1

For assay [16], the system named is Plutella xylostella. Kind of assay: Insecticidal activity against Plutella xylostella (diamondback moth) grown on compound pre-treated fresh cabbage leaves assessed as insect mortality at 50 mg/kg measured 3 days post compound treatment by leaf-dip method. Summed up: as §1
For assay [17], the system named is Culex pipiens pallens. The experiment in a line: Insecticidal activity against Culex pipiens pallens (mosquito) assessed as insect mortality at 100 ug/kg measured 1 day post compound treatment. To be noted: Culex pipiens, 24 h. The method in brief:
as §3

For assay [18], the system named is Aphis craccivora. Kind of assay: Insecticidal activity against Aphis craccivora (cowpea aphid) infested tender soybean shoots exposed to 25 mg/kg test compound solution assessed as insect mortality measured 24 hr post compound treatment. The method in brief: as §2
Assay [19] has as its system Aphis craccivora. The experiment in a line: Insecticidal activity against Aphis craccivora (cowpea aphid) infested tender soybean shoots exposed to 50 mg/kg test compound solution assessed as insect mortality measured 24 hr post compound treatment. Summed up: as §2
Assay [20] concerns Culex pipiens pallens. The experiment in a line: Insecticidal activity against Culex pipiens pallens (mosquito) assessed as insect mortality at 2.5 ug/kg measured 1 day post compound treatment. Conditions: 24 h. The method in brief: as §3

The mortality is the percentage killed. With `CSc1c(C#N)nn(-c2c(Cl)cc(C(F)(F)F)cc2Cl)c1NC(OCCCl)C(Cl)(Cl)Cl` (centres undefined), the mortality at 2.5 mg/kg in the assay on Plutella xylostella [1] and in the assay on Aphis craccivora [2] was 62% in each case. The mortality at 5 mg/kg in the assay on Plutella xylostella [3] amounted to 87%; in the assay with Aphis craccivora [13] it was 69%. For the same molecule, the mortality at 100 mg/kg with Aphis craccivora [4] and in the assay on Plutella xylostella [6] was 100% each time. In the assay on Culex pipiens pallens [5], the mortality at 0.005 mg/kg was determined as 20%. Also, in the assay with Culex pipiens pallens [7], the mortality at 0.05 mg/kg came out at 100%. Moreover, the mortality at 10 mg/kg in the assay with Aphis craccivora [8] is 73%; in the assay on Plutella xylostella [14] it was 100%. For the same molecule, the mortality at 200 mg/kg in the assay on Aphis craccivora [9] and in the assay with Plutella xylostella [15] was 100% in each case. The mortality at 0.01 mg/kg with Culex pipiens pallens [10] stood at 100%. The mortality at 0.025 mg/kg in the assay on Culex pipiens pallens [11] stood at 100%. The values for the mortality at 25 mg/kg in the assay with Plutella xylostella [12] and in the assay with Aphis craccivora [18] were 100% and 98%, respectively. Further, the mortality at 50 mg/kg with Plutella xylostella [16] and in the assay on Aphis craccivora [19] was 100% each time. Besides, the mortality at 0.1 mg/kg with Culex pipiens pallens [17] stood at 100%.
With `CSc1c(C#N)nn(-c2c(Cl)cc(C(F)(F)F)cc2Cl)c1NC(OCCF)C(Cl)(Cl)Cl` (centres undefined), the figures for the mortality at 2.5 mg/kg in the assay with Plutella xylostella [1] and in the assay with Aphis craccivora [2] were 34% and 0%, respectively. For the same molecule, the results for the mortality at 5 mg/kg in the assay with Plutella xylostella [3] and in the assay on Aphis craccivora [13] were 81% and 28%, respectively. For the same molecule, the mortality at 100 mg/kg in the assay with Aphis craccivora [4] and in the assay with Plutella xylostella [6] was 100% each time. For the same molecule, the mortality at 0.05 mg/kg in the assay with Culex pipiens pallens [7] amounted to 100%. The values for the mortality at 10 mg/kg in the assay on Aphis craccivora [8] and in the assay with Plutella xylostella [14] were 62% and 89%, respectively. Also, the mortality at 200 mg/kg with Aphis craccivora [9] and in the assay on Plutella xylostella [15] was 100% throughout. Also, the mortality at 0.01 mg/kg with Culex pipiens pallens [10] was 40%. The mortality at 0.025 mg/kg with Culex pipiens pallens [11] was 100%. In addition, the mortality at 25 mg/kg with Plutella xylostella [12] stood at 100%; in the assay on Aphis craccivora [18], 74%. Further, the mortality at 50 mg/kg in the assay with Plutella xylostella [16] and in the assay with Aphis craccivora [19] was 100% throughout. Besides, the mortality at 0.1 mg/kg in the assay with Culex pipiens pallens [17] came out at 100%.
`CCCOC(Nc1c(SC)c(C#N)nn1-c1c(Cl)cc(C(F)(F)F)cc1Cl)C(Cl)(Cl)Cl` (centres undefined): the mortality at 2.5 mg/kg with Aphis craccivora [2] stood at 0%. Besides, the mortality at 100 mg/kg in the assay with Aphis craccivora [4] and in the assay on Plutella xylostella [6] was 100% in each case. The mortality at 0.005 mg/kg with Culex pipiens pallens [5] stood at 100%. Moreover, the mortality at 0.05 mg/kg in the assay on Culex pipiens pallens [7] worked out at 100%. Moreover, the mortality at 10 mg/kg was 21% in the assay with Aphis craccivora [8] and 0% in the assay with Plutella xylostella [14]. For the same molecule, the mortality at 200 mg/kg in the assay on Aphis craccivora [9] and in the assay on Plutella xylostella [15] was 100% throughout. In addition, the mortality at 0.01 mg/kg in the assay on Culex pipiens pallens [10] is 100%. In addition, the mortality at 0.025 mg/kg with Culex pipiens pallens [11] is 100%. Besides, the figures for the mortality at 25 mg/kg with Plutella xylostella [12] and with Aphis craccivora [18] were 17% and 43%, respectively. In the assay with Aphis craccivora [13], the mortality at 5 mg/kg was 0%. Further, the mortality at 0.0025 mg/kg in the assay with Culex pipiens pallens [20] was 100%. The mortality at 50 mg/kg in the assay with Plutella xylostella [16] worked out at 36%; in the assay with Aphis craccivora [19], 90%. Further, the mortality at 0.1 mg/kg with Culex pipiens pallens [17] came out at 100%.
Take `CCOC(Nc1c(SC)c(C#N)nn1-c1c(Cl)cc(C(F)(F)F)cc1Cl)C(Cl)(Cl)Cl` (centres undefined): the mortality at 2.5 mg/kg in the assay on Plutella xylostella [1] was found to be 0%. The mortality at 5 mg/kg with Plutella xylostella [3] was 43%; in the assay with Aphis craccivora [13], 0%. Also, the mortality at 100 mg/kg in the assay on Aphis craccivora [4] and with Plutella xylostella [6] was 100% each time. Moreover, in the assay with Culex pipiens pallens [5], the mortality at 0.005 mg/kg came out at 100%. The mortality at 0.05 mg/kg with Culex pipiens pallens [7] turned out to be 100%. For the same molecule, the mortality at 10 mg/kg stood at 0% in the assay on Aphis craccivora [8] and 68% with Plutella xylostella [14]. The mortality at 200 mg/kg in the assay with Aphis craccivora [9] and with Plutella xylostella [15] was 100% each time. Moreover, the mortality at 0.01 mg/kg in the assay on Culex pipiens pallens [10] is 100%. The mortality at 0.025 mg/kg in the assay on Culex pipiens pallens [11] was found to be 100%. For the same molecule, the values for the mortality at 25 mg/kg in the assay on Plutella xylostella [12] and in the assay with Aphis craccivora [18] were 84% and 43%, respectively. Also, the mortality at 0.0025 mg/kg in the assay on Culex pipiens pallens [20] came to 80%. Moreover, the values for the mortality at 50 mg/kg in the assay with Plutella xylostella [16] and in the assay with Aphis craccivora [19] were 100% and 56%, respectively. For the same molecule, in the assay on Culex pipiens pallens [17], the mortality at 0.1 mg/kg came out at 100%.
